According to paper PMC12583737 (Nature Communications, 2025):

How the values were obtained:
[1] = system: SMARCA2-nanoLuc and FBXO22-HaloTag; assay: SMARCA2/FBXO22 NanoBRET ternary complex assay in FBXO22 knockout HCC515 cells; assay type: cell-based; settings: FBXO22 knockout HCC515, overnight, 10 µM MLN4924
How it was run: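 FBXO22-knockout HCC515 cells were transiently co-transfected with SMARCA2-NanoLuc and FBXO22-HaloTag at a 1:20 ratio (FuGENE HD). They were replated next day at 25,000 per well with or without HaloTag 618 ligand and left overnight. Cells were pretreated 1 h with 10 µM MLN4924, which was kept throughout, then dosed with test compound or a control PROTAC for 24 h. Emissions at 460/618 nm were read 10 min after substrate. Ratio ×1000 gave mBU, with the no-ligand value subtracted. Mean ± sd, n = 2–6.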

V5-tagged FBXO22 = assay: Cellular thermal stability shift assay; assay type: binding; settings: lysates of HCC515 expressing V5-tagged FBXO22
How it was run: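 It got 10 µM neddylation inhibitor for 10 min, then compound or DMSO for 30 min at room temperature. Aliquots were heated 3 min across 38–71 °C in 3-degree steps and cleared at 20,000 g. Soluble V5-FBXO22 was read by anti-V5 immunoblot.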

Structure (SMILES) | BRET signal (ternary complex SMARCA2/FBXO22) [1] | thermal stability of FBXO22 (V5-tagged FBXO22)
Cc1ncsc1-c1ccc([C@H](C)NC(=O)[C@@H]2C[C@@H](O)CN2C(=O)[C@@H](c2cc(N3CCC(CN4CCC(OC5CC(Oc6cc(N7C8CCC7CN(c7cc(-c9ccccc9O)nnc7N)C8)ccn6)C5)CC4)CC3)no2)C(C)C)cc1 (some centres unmarked) [Compound A947] | not observed | –
Nc1nnc(-c2ccccc2O)cc1N1CC2CCC(C1)N2c1ccnc(F)c1 [Compound 7] | – | not observed
